In BindingDB's records for doi:10.1021/jm970034q (Oxis International, 1998):

Molecular target: T1, Polyunsaturated fatty acid 5-lipoxygenase (Rattus norvegicus, UniProt P12527)
T1 sequence (P12527 whole entry): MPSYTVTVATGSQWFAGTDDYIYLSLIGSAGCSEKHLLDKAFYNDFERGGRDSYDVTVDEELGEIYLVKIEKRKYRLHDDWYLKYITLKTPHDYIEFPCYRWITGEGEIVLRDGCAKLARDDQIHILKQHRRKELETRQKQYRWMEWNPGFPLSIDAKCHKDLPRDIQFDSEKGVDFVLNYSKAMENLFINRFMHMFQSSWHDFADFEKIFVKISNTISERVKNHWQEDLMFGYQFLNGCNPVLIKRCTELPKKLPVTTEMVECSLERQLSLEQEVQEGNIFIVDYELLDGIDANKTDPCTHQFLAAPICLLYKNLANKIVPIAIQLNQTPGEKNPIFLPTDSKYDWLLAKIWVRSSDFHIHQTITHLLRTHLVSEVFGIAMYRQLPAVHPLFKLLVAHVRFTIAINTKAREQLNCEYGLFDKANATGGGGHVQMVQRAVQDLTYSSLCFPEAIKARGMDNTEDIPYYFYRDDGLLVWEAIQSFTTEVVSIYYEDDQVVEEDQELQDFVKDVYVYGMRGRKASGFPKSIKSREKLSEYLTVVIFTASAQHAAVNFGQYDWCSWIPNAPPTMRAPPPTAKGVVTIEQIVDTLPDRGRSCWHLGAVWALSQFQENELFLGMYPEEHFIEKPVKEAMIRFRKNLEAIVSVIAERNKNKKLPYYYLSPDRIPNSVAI
Test: Inhibitory activity against 5-lipoxygenase obtained from rat basophilic leukemia cells
Method in brief: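 IC50 was determined against 5-LO in a broken RBL-1 cell assay, using a crude enzyme preparation from rat basophilic leukemia cells.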

Question: With Oc1oc(CCC#Cc2ccccc2CSc2ccccc2)c(O)c1O [3,4-Dihydroxy-5-[4-(2-phenylsulfanylmethyl-phenyl)-but-3-ynyl]-5H-furan-2-one] as the compound, how does the IC50 read?
Answer: 300 nM
